# Residues, ends and D or L forms follow the SMILES beside them.
# Tests used:
# [1] = Cytotoxicity against human erythrocytes assessed as hemolysis; assay type: cell-based; settings: erythrocyte
# Pseudomonas aeruginosa = experiment: Antibacterial activity against Pseudomonas aeruginosa ATCC 9027 by microdilution method; assay type: functional
# In short: (§1)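 Modified microdilution method. For the resin conjugates, the amount added to the medium volume was based on the total peptide quantity bound to the resin, as calculated by Fmoc titration.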
# Escherichia coli = experiment: Antibacterial activity against Escherichia coli ATCC 25922 by microdilution method; assay type: functional; in short: as §1
# Micrococcus luteus = experiment: Antibacterial activity against Micrococcus luteus ATCC 9341 by microdilution method; assay type: functional; in short: as §1
# Staphylococcus aureus = experiment: Antibacterial activity against Staphylococcus aureus ATCC 6538 by microdilution method; assay type: functional; in short: as §1
Compound,Activity [1],MIC (Pseudomonas aeruginosa),MIC (Escherichia coli),MIC (Micrococcus luteus),MIC (Staphylococcus aureus)
CC(C)[C@H](NC(=O)[C@H](CCCCN)NC(=O)[C@@H](NC(=O)[C@H](CCCCN)NC(=O)[C@H](Cc1ccccc1)NC(=O)[C@H](CCCCN)NC(=O)[C@@H](NC(=O)[C@H](CCCCN)NC(=O)[C@@H](N)Cc1ccccc1)C(C)C)C(C)C)C(=O)N[C@@H](CCCCN)C(N)=O (H-FKVKFKVKVK-NH2),Not Active,6.25 µg/mL,3.12 µg/mL,3.12 µg/mL,1.56 µg/mL
CC(C)[C@H](NC(=O)[C@H](CCCCN)NC(=O)[C@H](CCCCN)NC(=O)[C@H](CCCCN)NC(=O)[C@H](CCCCN)NC(=O)[C@H](CCCCN)NC(=O)[C@@H](NC(=O)[C@@H](NC(=O)[C@@H](N)Cc1ccccc1)C(C)C)C(C)C)C(=O)N[C@@H](Cc1ccccc1)C(N)=O (H-FVVKKKKKVF-NH2),,> 400 µg/mL,> 400 µg/mL,> 400 µg/mL,> 400 µg/mL
CC[C@H](C)[C@H](NC(=O)CN)C(=O)NCC(=O)N[C@@H](CCCCN)C(=O)N[C@@H](Cc1ccccc1)C(=O)N[C@@H](CC(C)C)C(=O)N[C@@H](Cc1c[nH]cn1)C(=O)N[C@@H](CO)C(=O)N[C@@H](C)C(=O)N[C@@H](CCCCN)C(=O)N[C@@H](CCCCN)C(=O)N[C@@H](Cc1ccccc1)C(=O)NCC(=O)N[C@@H](CCCCN)C(=O)N[C@@H](C)C(=O)N[C@@H](Cc1ccccc1)C(=O)N[C@H](C(=O)NCC(=O)N[C@@H](CCC(=O)O)C(=O)N[C@H](C(=O)N[C@@H](CCSC)C(=O)N[C@@H](CC(N)=O)C(=O)N[C@@H](CO)C(=O)O)[C@@H](C)CC)C(C)C [MAGAININ 2] (H-GIGKFLHSAKKFGKAFVGEIMNS-OH),,25 µg/mL,50 µg/mL,50 µg/mL,50 µg/mL

# Reference: ChEMBL document CHEMBL1140458, “Design and synthesis of novel antibacterial peptide-resin conjugates” (Bioorg Med Chem Lett, 2007)
